# In the library only some 1.8% were active in any assay of this set; here they are far more common.
# HDAC3 inhib = human HDAC3 inhibition; O15379; recombinant HDAC3, fluorogenic peptide/trypsin coupled, fluorescence; inhibition, % at 8.3 µM; 320,000 compounds, 0.15% hits; AID 2718; in the data active = inhibition above about 26%, passing the limit was not always enough
# LANA-H2A inh = blocks KSHV LANA binding to histone H2A/H2B | Q9QR71 | cell-free LANA-H2A/H2B peptide, fluorescence polarization | inhibition, % (no concentration beside the values) | 320,000 compounds, 0.6% hits | AID 2629; in the data active = inhibition mostly above about 10%, no sharp cut-off; inactive = mostly below about 6.7%
# HKDC1 inhibitor = HKDC1 (human) hexokinase inhibition | Q2TB90 | recombinant HKDC1, G6PDH/diaphorase resazurin coupled fluorescence | inhibition, % at 20 µM | 340,000 compounds, 0.16% hits | AID 493160;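 active = inhibition above about 35% when tested at 20 µM, limit read from the data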
#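 Test system: recombinant HKDC1 (HK5) hexokinase enzyme, produced in-house / Doses: 20 µM test compound, 1% DMSO / Timing: 90 min, room temperature / Detection: G6PDH/diaphorase-coupled fluorescence, 1 mM NADP, 100 µM resazurin, 525/613 nm / Control set: DMSO wells with and without enzyme mix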
# A1 inh = inhibitors of the anti-apoptotic protein A1, read as caspase activation; MEF A1-2A-BIM cells, Caspase-Glo 3/7 luminescence, 3 h; percent of clofoctol response, vehicle zero; caspase activation, % (test concentration not listed); 330,000 compounds, 0.066% hits;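 active = over half of replicate activation scores above 10%, or exactly half above 10 with the replicate mean above 10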
# ATG4B inhibitor = blocks human ATG4B protease cleavage of LC3 substrate; ATG4B cleavage of LC3-PLA2, NBD-HPC fluorescence, 1 h; AID 504462; inhibition, % at 8.33 µM; 340,000 compounds, 0.51% hits; Q9Y4P1; in the data active = inhibition above about 40%
# AI-2 QS mod = modulators of Vibrio harveyi AI-2 quorum sensing system. Vibrio harveyi JMH597 AI-2 luminescence/OD600 ratio, 9 h; active compounds read low; strain lacks LuxN and CqsS sensors; 0 = neutral-control median. activity change, % at 7.5 µM. 300,000 compounds, 0.4% hits. AID 2094; in the data active = activity change below about -75%, passing the limit was not always enough;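 note: luminescence divided by OD600 gain over 9 h not by final OD600 alone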
# A number is an active result; n = inactive; x = no result shown; + = active, no number; ! = not active in a repeat.
SMILES,HDAC3 inhib,LANA-H2A inh,HKDC1 inhibitor,A1 inh,ATG4B inhibitor,AI-2 QS mod
CCOc1cc(C(c2c(C)[nH][nH]c2=O)c2c(C)[nH][nH]c2=O)ccc1OS(=O)(=O)c1ccccc1,n,n,n,n,n,n
O=C1NC(=O)C(=C2CCCCCC2)S1,n,n,n,n,n,n
CCOc1ccc(S(=O)(=O)Nc2nc3ccccc3nc2N2CCN(C)CC2)cc1,n,n,n,n,n,n
COC(=O)c1ccc(COc2ncnc3c(Cl)cc(Cl)cc23)o1,n,n,n,n,n,-79
CC(C)NC(=O)Nc1ccc2c(c1)C(=O)N([C@H](C)CO)C[C@H](C)[C@@H](CN(C)C(=O)Nc1ccc(C(F)(F)F)cc1)O2,n,+,n,n,n,x
O=C(COC(=O)/C=C/c1ccc(F)cc1)NC1CCS(=O)(=O)C1 (stereo not given),x,x,n,x,n,x
Cc1cc(C(=O)NC(CC(C)C)C(=O)O)cc(C)c1[N+](=O)[O-] (stereo not given),n,25.1,n,n,n,n
CC(C)n1cnnc1SCC(=O)Nc1ccc(N2CCCCC2)cc1,x,n,n,n,n,n
Cc1ccc(S(=O)(=O)NCc2ccccc2)cc1C(=O)NC(C)c1ccc(S(N)(=O)=O)cc1 (stereo not given),x,x,n,x,n,x
COc1ccc(N2C(=O)CSC2c2cccc(F)c2)cc1 (stereo not given),n,8.4,n,n,n,n
O=c1c2ccccc2nc(-c2ccco2)n1Cc1ccccc1,n,n,n,n,n,n
COc1ccc(NC(C)=O)cc1S(=O)(=O)NCCc1ccccn1,n,30,n,n,n,x
COc1ccc(OC)c(C2C(C(=O)c3ccco3)=C(O)C(=O)N2Cc2cccnc2)c1 (stereo not given),n,n,n,n,n,n
COc1ccc(CC(=O)N(C)Cc2ccc(OC(F)F)cc2)cc1S(=O)(=O)N1CCOCC1,x,x,n,x,n,x
CCN(CC)C(=O)CSc1nc2ccccc2c(=O)n1-c1cccc(OC)c1,n,n,n,n,n,n
O=C(NCc1ccc2c(c1)OCO2)c1ccc2c(c1)OCO2,n,n,n,n,n,n
O=C1ON=C(c2ccccc2)/C1=C/c1ccc(OS(=O)(=O)c2ccccc2)cc1,n,121,n,n,n,x
CN1CCN(C(=O)CCN2C(=O)/C(=C/c3ccc(F)cc3)SC2=S)CC1,n,12,n,n,n,n
O=C1/C(=C\c2c(NCCOCCO)nc3ccccn3c2=O)SC(=S)N1Cc1ccco1,n,n,n,9.1,n,n
Cc1cc(C)nc(-n2ncc(C#N)c2N)n1,n,11,n,n,n,n
O=C(O)c1ccccc1N=Nc1c(O)[nH]c2ccc([N+](=O)[O-])cc12,n,n,37.1,n,n,n
CC1CCC2(CC1)NC(=S)N(c1ccccc1)N2 (stereo not given),n,17,n,n,n,x
COc1ccccc1C(=O)Oc1ccc2ccc(=O)oc2c1,n,n,n,n,n,n
Cc1nc2cc(N3CCOCC3)c(NC(=O)C3CC3)cc2c(=O)n1Cc1ccccc1,n,56,n,n,n,n
COc1ccccc1CNC(=O)CSc1nc2nc(C)cc(C)n2n1,n,50,n,n,n,n
SMILES,HDAC3 inhib,LANA-H2A inh,HKDC1 inhibitor,A1 inh,ATG4B inhibitor,AI-2 QS mod
CCN(CC(=O)Nc1ccc(OC)cc1)C(=O)Cc1coc2cc(C)c(C)cc12,n,56,n,n,n,x
COc1ccc(-c2nc(C#N)c(N3CCC(C(N)=O)CC3)o2)cc1,n,n,n,n,n,n
COC(=O)c1ccc(C)c(NC(=O)CN(c2ccccc2)S(=O)(=O)N(C)C)c1,n,n,n,n,n,n
COc1ccccc1N(C)S(=O)(=O)c1ccc(C(=O)N(C)Cc2ccc(Cl)s2)cc1,n,n,n,n,n,x
Cc1onc(-c2c(F)cccc2Cl)c1C(=O)N1CCc2ccccc21,n,66,n,n,n,n
O=C(N/N=C/C=C/c1ccccc1)c1ccccn1,n,n,n,n,n,n
O=C(CSc1ccc(Br)cc1)Nc1ccccc1Oc1ccccc1,x,x,n,n,n,n
C[n+]1ccccc1/C=N/O,n,18!,n,n,n,n
CCNC(=S)Nc1ccc2ncoc2c1,n,31,n,n,n,n
CC(C)[C@H](NC(=O)c1ccccc1)C(=O)OCC(=O)NCc1ccc2c(c1)OCO2,n,n,n,n,n,x
CCOc1ccc2cc(C#N)c(SCC(=O)NC(C)CC)nc2c1 (stereo not given),n,33.8,x,n,x,n
COC(=O)c1cc(OC)nc(OC)c1,n,25.0,n,n,n,n
OC1COC(c2ccccc2)OC1C1OC(c2ccccc2)OCC1O (stereo not given),x,x,n,x,n,x
NCCc1cnc[nH]1,n,22!,n,n,n,n
Cc1ccc2nc3c(cc(C(=O)NCC4CCCO4)c(=N)n3CCCOC(C)C)c(=O)n2c1 (stereo not given),x,18.1,n,x,n,n
O=P(O)(O)CP(=O)(O)O,x,81,x,x,x,n
O=c1cc(O)c2ccc(O)cc2o1,n,n,n,n,n,n
O=C(Nc1nc2c(Br)cccc2s1)C1CC1,46.4,n,n,n,n,n
O=C(COC(=O)Cc1ccccc1F)Nc1ccc2c(c1)OCCO2,n,n,n,n,n,n
Oc1c(C(c2ccc(Cl)cc2)N2CCCC2)cc(Cl)c2cccnc12 (stereo not given),x,n,n,n,n,-121
O=C(Nc1ccc2c(c1)S(=O)(=O)N=C1CCCCCN12)c1ccccc1Cl,n,n,n,n,n,n
O=C(N/N=C/c1ccc(Br)s1)c1c[nH]c2ccccc12,n,n,n,n,n,-77
O=C(NCCc1nc2ccccc2[nH]1)/C(=C/c1ccco1)NC(=O)c1ccccc1Br,n,13.9,n,n,n,n
CCCCOc1cccc(-c2cc(C(=O)NNC(=S)NCC)c3ccccc3n2)c1,n,n,n,n,n,n
COc1ccccc1NC(=O)/C(=C\c1cccs1)NC(=O)c1ccco1,n,+,n,n,n,n
N#CCC(=O)Nc1ncc(Cc2ccccc2Cl)s1,n,33,n,n,n,n
